The values that follow come from ChEMBL document CHEMBL3526116, “Toxicological evaluation of acyl glucuronides of nonsteroidal anti-inflammatory drugs using human embryonic kidney 293 cells stably expressing human UDP-glucuronosyltransferase and human hepatocytes” (Drug Metab Dispos, 2011).

The subject of series [1] is HEK293. Nature of the series: Cytotoxicity against HEK293 cells expressing UGT1A3 assessed as decrease in cell viability at 1 mM measured at 24 hrs by MTT assay. Format: ADME, cell-based. As to conditions: human, hek293, 24 h, 1000 µM; call rule not given here.
In series [2] the test system is HEK293. Nature of the series: Cytotoxicity against mock transfected HEK293 cells assessed as decrease in cell viability at 1 mM by MTT assay. To be noted: human, hek293, 1000 µM; TDE = time-dependent effect. Type of series: cell-based. (Formazan colour is commonly taken as a measure of viable cells.)
Series [3] relates to HEK293. Nature of the series: Cytotoxicity against mock transfected HEK293 cells assessed as decrease in cell viability by measuring intracellular ATP content at 1 mM by CellTiter-Glo luminescent assay. Type of series: cell-based. To be noted: human, hek293, 1000 µM; TDE = time-dependent effect. The method, boiled down:
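Mock-transfected HEK293 cells seeded at 2 x 10^4 cells/well in DMEM with 0.5% FBS, drug added at once and incubated 6, 12 or 24 h. Viability read either by WST-8 (CCK-8) formazan absorbance at 450 nm or by intracellular ATP luminescence (CellTiter-Glo), as percent of control cells; mean ± SD of triplicates. Final DMSO ≤0.1%.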
For orientation: In ATP-based viability assays light output follows the ATP content of the culture.

For series [4], the system named is Hepatocyte. Nature of the series: Cellular uptake in human hepatocytes at 1 mM measured at 6 hrs by LC-MS/MS analysis in absence of acyl glucuronidation inhibitor (-)-borneol. Format: ADME, cell-based. To be noted: 1000 µM. The method, boiled down: (§1)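 Cryopreserved pooled human hepatocytes on collagen-coated wells, 2 × 10^5 cells/well in HCM medium with 0.5% FBS, preincubated 30 min with or without 1 mM (-)-borneol, then drug for 6 h; DMSO ≤0.2% final. Parent drug in cell fraction measured by LC-MS/MS after methanol/acetic acid extraction. Mean ± SD of triplicates.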

Series [5] concerns Hepatocyte. Nature of the series: Cytotoxicity against human hepatocytes assessed as decrease in cell viability by measuring intracellular ATP content at 1 mM measured at 6 hrs by CellTiter-Glo luminescent assay in presence of acyl glucuronidation inhibitor (-)-borneol. Type of series: cell-based. As to conditions: 1000 µM. The method, boiled down: (§2)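 Human hepatocytes (pooled, cryopreserved), 2 × 10^4 cells/well on collagen in HCM with 0.5% FBS and 10 nM estradiol; 30-min preincubation ± 1 mM (-)-borneol, then drug 6 h. Intracellular ATP measured by CellTiter-Glo luminescence, percent of control cells. Triplicates, mean ± SD.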

In series [6] the test system is HEK293. Nature of the series: Cytotoxicity against HEK293 cells expressing UGT1A3 assessed as decrease in cell viability at 1 mM by MTT assay. Type of series: ADME, cell-based. As to conditions: human, hek293, 1000 µM; TDE = time-dependent effect.
The test system of series [7] is Hepatocyte. Nature of the series: Cytotoxicity against human hepatocytes assessed as decrease in cell viability at 1 mM measured at 6 hrs […] in presence of acyl glucuronidation inhibitor (-)-borneol. Format: cell-based. To be noted: 1000 µM.
Series [8] relates to HEK293. Nature of the series: Cytotoxicity against HEK293 cells expressing UGT1A3 assessed as decrease in cell viability by measuring intracellular ATP content at 1 mM by CellTiter-Glo luminescent assay. Type of series: ADME, cell-based. As to conditions: human, hek293, 1000 µM; TDE = time-dependent effect. The method, boiled down: (§3)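 UGT1A3 or UGT1A4 stable HEK293 cells, 2 x 10^4 cells/well in 0.1 mL DMEM with 0.5% FBS, drug for 6, 12 or 24 h. Viability from intracellular ATP via CellTiter-Glo luminescence, expressed as percent of control cells. Mean ± SD of triplicates.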

Series [9] concerns HEK293. Nature of the series: Genotoxicity in HEK293 cells expressing UGT1A3 assessed as DNA strand breaks at 1 mM after 24 hrs by comet assay. As to conditions: human, hek293, 24 h, 1000 µM. Type of series: toxicity, cell-based. The method, boiled down:
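Alkaline comet assay: HEK/UGT1A3 cells seeded 24 h before, treated 24 h in DMEM with 0.5% FBS (vehicle 0.1% DMSO; MMS 0.1 mM positive control). Cells embedded in LMP agarose, lysed 1 h at 4°C at pH 10, unwound 30 min in NaOH/EDTA, electrophoresed 300 mA 20 min, ethidium-stained; tail moment scored on 150-180 comets over >3 experiments, median (IQR).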

Series [10] relates to HEK293. Nature of the series: Cytotoxicity against HEK293 cells expressing UGT assessed as decrease in cell viability at 1 mM measured up to 72 hrs by MTT assay. Format: ADME, cell-based. As to conditions: human, hek293, 72 h, 1000 µM. The method, boiled down:
(§4)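 Mock and UGT1A3/UGT1A4 stable HEK293 cells given drug for up to 72 h; viability measured by WST-8-based MTT assay.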

The test system of series [11] is HEK293. Nature of the series: Cytotoxicity against HEK293 cells expressing UGT assessed as LDH leakage at 1 mM after 6 to 24 hrs by spectrophotometric analysis relative to total cell LDH level. Type of series: ADME, cell-based. To be noted: human, hek293, 1000 µM. The method, boiled down: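 Stable UGT-expressing or mock HEK293 lines in DMEM with 0.5% FBS, 2 x 10^4 cells/well, drug for 6, 12 or 24 h. LDH released into medium read at 490 nm (690 nm reference); percentage calculated against maximum release from control cells lysed with 1% Triton X-100.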

The subject of series [12] is Hepatocyte. Nature of the series: Cellular uptake in human hepatocytes at 1 mM measured at 6 hrs by LC-MS/MS analysis in presence of acyl glucuronidation inhibitor (-)-borneol. Format: ADME, cell-based. To be noted: 1000 µM. The essentials: as §1
In series [13] the test system is HEK293. Nature of the series: Cytotoxicity against HEK293 cells expressing UGT1A4 assessed as decrease in cell viability at 1 mM by MTT assay. To be noted: human, hek293, 1000 µM; TDE = time-dependent effect. Type of series: ADME, cell-based.
The subject of series [14] is HEK293. Nature of the series: Cytotoxicity against HEK293 cells expressing UGT1A4 assessed as decrease in cell viability by measuring intracellular ATP content at 1 mM by CellTiter-Glo luminescent assay. Format: ADME, cell-based. As to conditions: human, hek293, 1000 µM; TDE = time-dependent effect. The method, boiled down:
as §3

Series [15] concerns Hepatocyte. Nature of the series: Cytotoxicity against human hepatocytes assessed as decrease in cell viability by measuring intracellular ATP content at 1 mM measured at 6 hrs by CellTiter-Glo luminescent assay in absence of acyl glucuronidation inhibitor (-)-borneol. Format: cell-based. To be noted: 1000 µM. The essentials: as §2
Series [16] has as its system HEK293. Nature of the series: Cytotoxicity against HEK293 cells expressing UGT1A4 assessed as decrease in cell viability at 1 mM measured at 24 hrs by MTT assay. Format: ADME, cell-based. To be noted: human, hek293, 24 h, 1000 µM.
The test system of series [17] is HEK293. Nature of the series: Cytotoxicity against HEK293 cells expressing UGT assessed as decrease in cell viability at 0.1 mM measured up to 72 hrs by MTT assay. Format: ADME, cell-based. As to conditions: human, hek293, 72 h, 100 µM. The essentials:
as §4

For series [18], the system named is HEK293. Nature of the series: Cytotoxicity against HEK293 cells expressing UGT1A3 assessed as decrease in cell viability at 0.1 mM measured at 24 hrs by MTT assay. Type of series: ADME, cell-based. As to conditions: human, hek293, 24 h, 100 µM.
Series [19] relates to HEK293. Nature of the series: Cytotoxicity against HEK293 cells expressing UGT1A4 assessed as decrease in cell viability at 0.1 mM measured at 24 hrs […]. Type of series: ADME, cell-based. As to conditions: human, hek293, 24 h, 100 µM.

The structures appear in SMILES notation. Some results are limits rather than exact numbers.

As for `CC(C(=O)O)c1ccc(-c2ccccc2)c(F)c1` (stereo unspecified) [FLURBIPROFEN], the Activity result in the series with HEK293 [1] is given as “Non-toxic”.

`COc1c(C)c2c(c(O)c1C/C=C(\C)CCC(=O)O)C(=O)OC2` [MYCOPHENOLIC ACID]: the Activity result in the series with HEK293 [1] is on record as “Non-toxic”.

In the case of `COc1ccc2cc([C@H](C)C(=O)O)ccc2c1` [NAPROXEN], the Activity entry in the series with HEK293 [2] is “tde”; in the series on HEK293 [3] it was “tde”; with Hepatocyte [5] it was “Toxic”; with HEK293 [6], “tde”; in the series with Hepatocyte [7] it was “Toxic”; in the series on HEK293 [8], “tde”. In addition, the Activity result in the series on HEK293 [9] is recorded as “Non-toxic”; with HEK293 [10], “Non-toxic”; in the series with HEK293 [11], less than 5.4%; with HEK293 [13], “tde”; in the series on HEK293 [14], “tde”; with Hepatocyte [15], “Toxic”. Also, the Drug uptake entry in the series with Hepatocyte [4] and in the series with Hepatocyte [12] was “Active” throughout.

For the compound `Cc1cccc(Nc2ccccc2C(=O)O)c1C` [MEFENAMIC ACID], in the series on HEK293 [1], the Activity result was “Non-toxic”.

For `CC1=C(CC(=O)O)c2cc(F)ccc2/C1=C\c1ccc([S+](C)[O-])cc1` (stereo unspecified), the Activity entry in the series on HEK293 [1] was “Non-toxic”.

On to `O=C(O)c1ccccc1O` [SALICYLIC ACID], for which the Activity result with HEK293 [1], with HEK293 [10] and in the series with HEK293 [16] was “Non-toxic” each time.

As to `COc1ccc2c(c1)c(CC(=O)O)c(C)n2C(=O)c1ccc(Cl)cc1` [INDOMETHACIN], the Activity entry with HEK293 [1] is “Non-toxic”.

With `Cc1cc(CC(=O)O)n(C)c1C(=O)c1ccc(Cl)cc1` [ZOMEPIRAC], the Activity result in the series with HEK293 [17], in the series with HEK293 [18] and with HEK293 [19] was “Non-toxic” in each case.

Take `CCCN(CCC)S(=O)(=O)c1ccc(C(=O)O)cc1` [PROBENECID]: the Activity result in the series on HEK293 [1] is recorded as “Non-toxic”.
